The values that follow come from ChEMBL document CHEMBL1144211, “Overcoming hERG issues for brain-penetrating cathepsin S inhibitors: 2-cyanopyrimidines. Part 2” (Bioorg Med Chem Lett, 2008).

Type in all cases: ADME, organism-based
Series [1] is described as follows: Plasma concentration in Sprague-Dawley rat at 10 mg/kg, po after 1 hr. On the set-up: dose 10 mg/kg, route oral. In outline: (§1)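 Sprague–Dawley rats received a single oral dose of 10 mg/kg. Plasma and brain concentrations (nM) were measured at 1 h and 3 h after dosing. Values are means of n = 3.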
Series [2] can be described thus: Drug level in Sprague-Dawley rat brain at 10 mg/kg, po after 1 hr. Also noted: dose 10 mg/kg, route oral. Conditions: read-out: Drug uptake. The gist of the method:
as §1

Series [3] in a line: Plasma concentration in Sprague-Dawley rat at 10 mg/kg, po after 3 hrs. Also noted: dose 10 mg/kg, route oral. In outline:
as §1

Series [4] is described as follows: Drug level in Sprague-Dawley rat brain at 10 mg/kg, po after 3 hrs. Also noted: dose 10 mg/kg, route oral. Conditions: read-out: Drug uptake. In outline: as §1
Series [5] in a line: AUC in Sprague-Dawley rat at 10 mg/kg, po. Also noted: dose 10 mg/kg, route oral. Conditions: plasma.
Series [6] in a line: Half life in Sprague-Dawley rat at 1 mg/kg, iv. Also noted: dose 1 mg/kg, route intravenous. Conditions: in vivo. In outline:
(§2)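 PK parameters in male Sprague–Dawley rats after intravenous dosing at 1 mg/kg and after oral dosing. Parameters derived were Vdss, apparent half-life, oral Cmax and estimated bioavailability.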

The nature of series [7]: Volume of distribution at steady state in Sprague-Dawley rat at 1 mg/kg, iv. Conditions: in vivo, read-out: Vdss. On the set-up: dose 1 mg/kg, route intravenous. In outline: as §2
A short description of series [8]: Cmax in Sprague-Dawley rat at 10 mg/kg, po. Also noted: dose 10 mg/kg, route oral. Conditions: in vivo. The gist of the method: as §2
The nature of series [9]: Plasma clearance in Sprague-Dawley rat at 1 mg/kg, iv or 10 mg/kg, po.
A short description of series [10]: Oral bioavailability in Sprague-Dawley rat at 10 mg/kg. Conditions: in vivo. In outline:
as §2

Bounds are passed on as bounds.

Regarding `CNC(=O)c1c(NCC2CCC3(CCC3)CC2)nc(C#N)nc1OCC1CCNCC1`, the concentration at 1 h in series [1] was 28 nM; in [2], less than 13 nM. For the same compound, the results for the concentration at 3 h in series [3] and in [4] were 61 nM and less than 13 nM, respectively.
On to `CNC(=O)c1c(NCC2CCC3(CCC3)CC2)nc(C#N)nc1OCCO`, for which, in series [5], the exposure (AUC) is 2.5 µM·h. The compound further gave a half-life in series [6] of 1.5 h. The concentration at 1 h in [1] was determined as 283 nM; in series [2], 692 nM. For the same compound, the Vd in [7] amounted to 1.2 L/kg. In [8], this compound showed a maximum concentration (Cmax) of 907 nM. For the same compound, in series [9], the clearance is 25 mL/min/kg. Moreover, the concentration at 3 h came out at 170 nM in [3] and 849 nM in [4]. For the same compound, in [10], the bioavailability came to 14%.
Turning to `CNC(=O)c1c(NCC2CCC3(CCC3)CC2)nc(C#N)nc1OCC1CCN(C(C)C)CC1`, the AUC in [5] was determined as 8.08 µM·h. In addition, the half-life in series [6] was 11.8 h. For the same compound, the values for the concentration at 1 h in series [1] and in series [2] were 191 nM and 67 nM, respectively. In series [7], the Vd turned out to be 9.3 L/kg. Besides, in series [8], the Cmax is 298 nM. The clearance in [9] is 10 mL/min/kg. Besides, the results for the concentration at 3 h in series [3] and in [4] were 381 nM and 455 nM, respectively. In series [10], the bioavailability was 24%.
In the case of `CNC(=O)c1c(NCC2CCC3(CCC3)CC2)nc(C#N)nc1OC1CC(C)(C)NC(C)(C)C1`, the concentration at 3 h in series [3] stood at 287 nM; in series [4] it was 164 nM.
As to `CNC(=O)c1c(NCC2CCC3(CCC3)CC2)nc(C#N)nc1OCC1CCN(C(C)=O)CC1`, the concentration at 1 h in series [1] was determined as 169 nM; in [2] it was 27 nM. In addition, the concentration at 3 h in series [3] was 80 nM; in series [4], less than 13 nM.
`CNC(=O)c1c(NCC2CCC3(CCC3)CC2)nc(C#N)nc1OCC1CCN(C)CC1`: the AUC in series [5] was found to be 8.24 µM·h. In series [6], this compound had a half-life of 6.7 h. The concentration at 1 h came out at 346 nM in series [1] and 124 nM in series [2]. Besides, the Vd in [7] turned out to be 9.8 L/kg. This compound also showed a maximum concentration (Cmax) in series [8] of 461 nM. Further, the clearance in series [9] is 18.3 mL/min/kg. Also, the concentration at 3 h in [3] is 308 nM; in series [4] it was 718 nM. In series [10], this compound yielded a bioavailability of 40%.

By AUC is commonly meant concentration integrated over time. Read a high AUC as high exposure. As usually defined, the half-life is the time in which the quantity being followed falls by half. Read a low half-life as rapid decline. As usually defined, the Cmax is the highest concentration seen after dosing. The term bioavailability denotes dose-corrected exposure relative to a reference, in per cent. High values mean good availability, low ones poor availability.
